Here are results for 4 molecules from ChEMBL document CHEMBL3085773, “A general method for making peptide therapeutics resistant to serine protease degradation: application to dipeptidyl peptidase IV substrates” (J Med Chem, 2013).

Broadly, the Ki is a measure of affinity in units of concentration, obtained from inhibition or displacement.

Activity calls are given as the source filed them. The rule behind the calls is not given here. Square brackets hold non-standard residues; d marks the D form. Peptide text beside a SMILES is read from it. ξ: configuration not given here. ξAsp(3,3-Me2) = CC(C)(C(=O)O)C(N)C(=O)O; ξTle = CC(C)(C)C(N)C(=O)O

For data set [1], the target named is DPP4 (dipeptidyl peptidase 4) (Sus scrofa, UniProt P22411). The data set can be described thus: Stability of the compound assessed as porcine DPP4-mediated compound degradation measured intact level at 0.1 mM measured at 30 mins by reverse-phase HPLC/MS analysis. Type of data set: ADME. The conditions noted are these: pig, read-out: Stability. In short, it runs like this: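 Synthetic hexapeptides (0.1 mM) incubated at 37 °C with 10 mU/mL DPP IV purified from porcine kidney in 50 mM HEPES, 0.14 M NaCl, pH 8.0; intact peptide by HPLC-MS, expressed as percent of time-zero value.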
DPP4 (dipeptidyl peptidase 4), sequence (P22411 whole entry): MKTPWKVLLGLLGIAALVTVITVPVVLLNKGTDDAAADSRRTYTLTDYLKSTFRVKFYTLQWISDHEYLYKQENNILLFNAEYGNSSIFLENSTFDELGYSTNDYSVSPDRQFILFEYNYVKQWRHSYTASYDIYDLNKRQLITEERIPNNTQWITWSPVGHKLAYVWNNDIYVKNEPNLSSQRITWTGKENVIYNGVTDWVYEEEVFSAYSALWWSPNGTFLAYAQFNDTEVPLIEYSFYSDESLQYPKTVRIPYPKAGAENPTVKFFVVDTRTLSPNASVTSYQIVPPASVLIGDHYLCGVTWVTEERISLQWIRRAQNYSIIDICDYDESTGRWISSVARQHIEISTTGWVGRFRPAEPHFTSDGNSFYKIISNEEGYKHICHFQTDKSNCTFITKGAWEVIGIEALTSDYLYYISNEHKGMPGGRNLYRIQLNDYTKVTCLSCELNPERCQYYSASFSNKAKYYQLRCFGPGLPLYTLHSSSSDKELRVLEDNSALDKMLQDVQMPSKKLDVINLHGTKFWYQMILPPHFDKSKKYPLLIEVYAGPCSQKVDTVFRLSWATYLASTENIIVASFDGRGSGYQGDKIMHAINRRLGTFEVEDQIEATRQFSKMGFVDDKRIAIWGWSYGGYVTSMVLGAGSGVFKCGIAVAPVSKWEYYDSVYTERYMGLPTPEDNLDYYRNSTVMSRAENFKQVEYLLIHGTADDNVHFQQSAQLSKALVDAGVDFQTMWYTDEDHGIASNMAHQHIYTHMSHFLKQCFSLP

For the next data set, the target named is Trypsin (Sus scrofa, UniProt P00761). As to the kind of experiment: Stability of the compound assessed as porcine pancreatic trypsin-mediated compound degradation at 0.1 mM after 5 hrs by reverse-phase HPLC/MS analysis. The data set is classed as ADME. The following applies: pig, isolated protein, 100 µM.
Trypsin, sequence (P00761 whole entry): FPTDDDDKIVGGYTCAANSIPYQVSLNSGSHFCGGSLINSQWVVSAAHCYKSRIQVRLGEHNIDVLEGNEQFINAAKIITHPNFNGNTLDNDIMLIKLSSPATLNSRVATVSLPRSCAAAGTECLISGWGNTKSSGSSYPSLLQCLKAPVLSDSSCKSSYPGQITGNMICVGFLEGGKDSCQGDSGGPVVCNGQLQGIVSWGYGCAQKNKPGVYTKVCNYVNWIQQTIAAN
The target in data set [2] is Chymotrypsinogen A (Bos taurus) (UniProt P00766). The data set can be described thus: Stability of the compound assessed as bovine pancreatic chymotrypsin-mediated compound degradation measured intact level at 0.1 mM after 0.6 hrs by reverse-phase HPLC/MS analysis. The conditions noted are these: cow.
Data set [3] concerns the target T1, Dipeptidyl peptidase 4 (Homo sapiens, UniProt P27487). The data set can be described thus: Stability of the compound assessed as recombinant human DPP4-mediated compound degradation at 0.1 mM measured after 24 hrs by reverse-phase HPLC/MS analysis. Type of data set: ADME. The conditions noted are these: 100 µM. In short, it runs like this: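 GLP-1 peptides (0.1 mM) incubated at 37 °C with recombinant human DPP IV in 50 mM HEPES, 0.14 M NaCl, pH 8.0, up to 24 h; acid-quenched samples analysed by RP-HPLC-MS for intact peptide.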

Data set [4] concerns the target T1, Dipeptidyl peptidase 4. The data set can be described thus: Competitive inhibition of human recombinant DPP4 using AP-pNA as substrate preincubated for 30 mins followed by substrate addition measured after 30 mins by spectrophotometric analysis.
Data set [5] deals with Mus musculus. The data set can be described thus: Toxicity in C57BL/6 mouse assessed as effect on food consumption at 1 mg/kg, ip qd administered for 7 days measured every day during compound administration. Type of data set: organism-based. On the set-up: dose 1 mg/kg, route intraperitoneal. The conditions noted are these: in vivo, 168 h. In short, it runs like this: (§1)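 C57BL/6 mice given 1 mg/kg ip once daily for seven days, or vehicle; body weight and per-cage food intake recorded daily; water consumption measured on days 3 and 7.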

The subject of data set [6] is Mus musculus. The data set can be described thus: Toxicity in C57BL/6 mouse assessed as effect on body weight at 1 mg/kg, ip qd administered for 7 days measured every day during compound administration. Type of data set: organism-based. Also on record: dose 1 mg/kg, route intraperitoneal. The conditions noted are these: in vivo, 168 h. In outline:
as §1

The test system of data set [7] is Mus musculus. As to the kind of experiment: Antidiabetic activity in db/db mouse assessed as reduction of blood glucose AUC (0 to 480 mins) at 0.2 mg/kg, ip. On the set-up: dose 0.2 mg/kg. Type of data set: functional, organism-based.
Data set [8] has as its system Mus musculus. The data set can be described thus: Antidiabetic activity in db/db mouse assessed as reduction of blood glucose level at 0.2 mg/kg, ip measured at 240 mins relative to vehicle-treated control. Type of data set: functional, organism-based. On the set-up: dose 0.2 mg/kg. In outline: (§2)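 db/db mice given 8 µg/mouse peptide or PBS vehicle ip; fasting blood glucose measured before and at set times after dosing; expressed as percent change from basal FBG; 10 animals per group.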

Data set [9] deals with Mus musculus. The data set can be described thus: Antidiabetic activity in db/db mouse assessed as reduction of blood glucose level at 0.2 mg/kg, ip after 60 mins relative to vehicle-treated control. The data set is classed as functional. On the set-up: scale not given: the % may be the effect or the level left. The following applies: route intraperitoneal. In outline: as §2

Data set [10] relates to Mus musculus. The data set can be described thus: Antidiabetic activity in db/db mouse assessed as reduction of blood glucose level at 0.2 mg/kg, ip after 90 mins relative to vehicle-treated control. The data set is classed as functional. Also on record: scale not given: the % may be the effect or the level left. The following applies: route intraperitoneal. In outline:
as §2

For data set [11], the system named is Mus musculus. As to the kind of experiment: Toxicity in C57BL/6 mouse assessed as abnormalities in brain at 1 mg/kg, ip qd measured on day 7 by necropsy analysis. The data set is classed as organism-based. On the set-up: dose 1 mg/kg, route intraperitoneal. The conditions noted are these: in vivo. In outline: (§3)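 C57BL/6 mice dosed ip once daily for seven days at 1 mg/kg or vehicle; necropsy on day 7 after final dose; liver, kidneys, pancreas, heart and brain collected, inspected for gross abnormalities and weighed; twelve animals in study.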

The subject of data set [12] is Mus musculus. As to the kind of experiment: Toxicity in C57BL/6 mouse assessed as abnormalities in heart at 1 mg/kg, ip qd measured on day 7 by necropsy analysis. Also on record: dose 1 mg/kg, route intraperitoneal. The conditions noted are these: in vivo. The data set is classed as organism-based. In outline: as §3
For data set [13], the system named is Mus musculus. As to the kind of experiment: Toxicity in C57BL/6 mouse assessed as abnormalities in pancreas at 1 mg/kg, ip qd measured on day 7 by necropsy analysis. The conditions noted are these: in vivo. The data set is classed as organism-based. On the set-up: dose 1 mg/kg, route intraperitoneal. In outline:
as §3

The subject of data set [14] is Mus musculus. As to the kind of experiment: Toxicity in C57BL/6 mouse assessed as abnormalities in kidney at 1 mg/kg, ip qd measured on day 7 by necropsy analysis. The data set is classed as organism-based. On the set-up: dose 1 mg/kg, route intraperitoneal. The conditions noted are these: in vivo. In short, it runs like this: as §3
For data set [15], the system named is Mus musculus. As to the kind of experiment: Toxicity in C57BL/6 mouse assessed as abnormalities in liver at 1 mg/kg, ip qd measured on day 7 by necropsy analysis. On the set-up: dose 1 mg/kg, route intraperitoneal. The following applies: in vivo. Type of data set: organism-based. In outline:
as §3

Data set [16] relates to Mus musculus. As to the kind of experiment: Toxicity in C57BL/6 mouse assessed as change in brain weight at 1 mg/kg, ip qd measured on day 7 by necropsy analysis. Type of data set: organism-based. On the set-up: dose 1 mg/kg, route intraperitoneal. The following applies: in vivo. In short, it runs like this: as §3
In data set [17] the test system is Mus musculus. The data set can be described thus: Toxicity in C57BL/6 mouse assessed as change in heart weight at 1 mg/kg, ip qd measured on day 7 by necropsy analysis. The data set is classed as organism-based. On the set-up: dose 1 mg/kg, route intraperitoneal. The conditions noted are these: in vivo. In outline:
as §3

Data set [18] has as its system Mus musculus. As to the kind of experiment: Toxicity in C57BL/6 mouse assessed as change in pancreas weight at 1 mg/kg, ip qd measured on day 7 by necropsy analysis. The data set is classed as organism-based. The conditions noted are these: in vivo. Also on record: dose 1 mg/kg, route intraperitoneal. In short, it runs like this:
as §3

Data set [19] deals with Mus musculus. As to the kind of experiment: Toxicity in C57BL/6 mouse assessed as change in liver weight at 1 mg/kg, ip qd measured on day 7 by necropsy analysis. The following applies: in vivo. Also on record: dose 1 mg/kg, route intraperitoneal. The data set is classed as organism-based. In short, it runs like this: as §3
Data set [20] deals with Mus musculus. The data set can be described thus: Toxicity in C57BL/6 mouse assessed as change in kidney weight at 1 mg/kg, ip qd measured on day 7 by necropsy analysis. The data set is classed as organism-based. On the set-up: dose 1 mg/kg, route intraperitoneal. The conditions noted are these: in vivo. In outline: as §3
Data set [21] has as its system Mus musculus. As to the kind of experiment: Toxicity in C57BL/6 mouse assessed as effect on water consumption at 1 mg/kg, ip qd administered for 7 days measured on day 3 and day 7. The following applies: in vivo, 168 h.

T1 sequence (P27487 whole entry): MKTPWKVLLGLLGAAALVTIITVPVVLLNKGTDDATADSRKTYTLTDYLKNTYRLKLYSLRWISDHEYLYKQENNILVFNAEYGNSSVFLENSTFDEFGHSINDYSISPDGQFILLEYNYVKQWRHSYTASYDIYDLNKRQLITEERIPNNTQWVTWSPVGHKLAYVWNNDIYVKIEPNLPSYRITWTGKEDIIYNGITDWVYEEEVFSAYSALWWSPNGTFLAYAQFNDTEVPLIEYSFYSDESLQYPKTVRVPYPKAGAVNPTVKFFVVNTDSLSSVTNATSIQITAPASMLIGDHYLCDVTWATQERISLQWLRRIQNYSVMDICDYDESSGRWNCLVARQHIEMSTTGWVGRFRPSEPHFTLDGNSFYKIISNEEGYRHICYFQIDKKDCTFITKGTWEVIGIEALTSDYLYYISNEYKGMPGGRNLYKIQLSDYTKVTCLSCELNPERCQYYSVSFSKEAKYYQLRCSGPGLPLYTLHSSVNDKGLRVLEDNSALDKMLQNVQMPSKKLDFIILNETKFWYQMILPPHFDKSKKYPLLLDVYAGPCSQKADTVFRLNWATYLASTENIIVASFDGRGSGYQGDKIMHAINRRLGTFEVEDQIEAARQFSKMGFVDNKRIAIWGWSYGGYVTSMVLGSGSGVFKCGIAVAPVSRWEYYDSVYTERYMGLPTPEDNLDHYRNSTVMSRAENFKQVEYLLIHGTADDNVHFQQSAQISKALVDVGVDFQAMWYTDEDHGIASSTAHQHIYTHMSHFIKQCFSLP

On to `CC[C@H](C)[C@H](NC(=O)[C@@H]1CCCN1C(=O)[C@H](C)N)C(=O)N[C@@H](CO)C(=O)N[C@@H](Cc1c[nH]c2ccccc12)C(=O)N[C@@H](CO)C(=O)O` (H-APISWS-OH), for which the remaining at 0.5 h, 100 µM in data set [1] was less than 70%.

On to `CC(C)[C@H](NC(=O)C(NC(=O)[C@H](Cc1c[nH]c2ccccc12)NC(=O)[C@H](C)NC(=O)C(NC(=O)[C@H](Cc1ccccc1)NC(=O)C(NC(=O)[C@H](CCCCN)NC(=O)[C@H](C)NC(=O)[C@H](C)NC(=O)[C@H](CCC(N)=O)NC(=O)CNC(=O)[C@H](CCC(=O)O)NC(=O)C(NC(=O)[C@H](Cc1ccc(O)cc1)NC(=O)[C@H](CO)NC(=O)[C@H](CO)NC(=O)[C@@H](NC(=O)[C@H](CC(=O)O)NC(=O)[C@H](CO)NC(=O)C(NC(=O)[C@H](Cc1ccccc1)NC(=O)[C@@H](NC(=O)CNC(=O)C(NC(=O)[C@H](C)NC(=O)[C@@H](N)Cc1c[nH]cn1)C(C)(C)C(=O)O)[C@@H](C)O)C(C)(C)C)C(C)C)C(C)(C)C)C(C)(C)C(=O)O)C(C)(C)C)C(C)(C)C)C(=O)N[C@@H](CCCCN)C(=O)NC(C(=O)N[C@@H](CCCNC(=N)N)C(N)=O)C(C)(C)C(=O)O` (stereo partly drawn) (H-HA[ξAsp(3,3-Me2)]GTF[ξTle]SDVSSY[ξTle]EGQAAK[ξAsp(3,3-Me2)]F[ξTle]AW[ξTle]VK[ξAsp(3,3-Me2)]R-NH2), for which the Stability entry at Trypsin is recorded as “Stable”. Moreover, the remaining at 0.6 h, 100 µM in data set [2] was 50%.

On to `CC(C)[C@H](N)C(=O)N1CCC[C@H]1C(=O)NC(C(=O)N1CCC[C@H]1C(=O)N[C@@H](CCCNC(=N)N)C(N)=O)C(C)(C)C` (stereo partly drawn) (H-VP[ξTle]PR-NH2), for which the Stability entry at Dipeptidyl peptidase 4 [3] was “Stable”. At Dipeptidyl peptidase 4 [4], the Ki turned out to be 4.5 µM.

On to `CC[C@H](C)[C@H](NC(=O)[C@H](Cc1ccccc1)NC(=O)[C@H](CCC(=O)O)NC(=O)[C@H](CCCCN)NC(=O)[C@H](C)NC(=O)[C@H](C)NC(=O)[C@H](CCC(N)=O)NC(=O)CNC(=O)[C@H](CCC(=O)O)NC(=O)[C@H](CC(C)C)NC(=O)[C@H](Cc1ccc(O)cc1)NC(=O)[C@H](CO)NC(=O)[C@H](CO)NC(=O)[C@@H](NC(=O)[C@H](CC(=O)O)NC(=O)[C@H](CO)NC(=O)[C@@H](NC(=O)[C@H](Cc1ccccc1)NC(=O)[C@@H](NC(=O)CNC(=O)C(NC(=O)[C@H](C)NC(=O)[C@@H](N)Cc1c[nH]cn1)C(C)(C)C(=O)O)[C@@H](C)O)[C@@H](C)O)C(C)C)C(=O)N[C@@H](C)C(=O)N[C@@H](Cc1c[nH]c2ccccc12)C(=O)N[C@@H](CC(C)C)C(=O)N[C@H](C(=O)N[C@@H](CCCCN)C(=O)NCC(=O)N[C@@H](CCCNC(=N)N)C(N)=O)C(C)C` (stereo partly drawn), for which the Activity result in the data set with Mus musculus [5] is “Non-toxic”; in the data set with Mus musculus [6] it was “Non-toxic”; in the data set on Mus musculus [9], 50%; with Mus musculus [10] it was 45%; with Mus musculus [11] it was “Non-toxic”; with Mus musculus [12] it was “Non-toxic”. In addition, the Activity result with Mus musculus [13], in the data set on Mus musculus [14], with Mus musculus [15], in the data set with Mus musculus [16], with Mus musculus [17] and in the data set on Mus musculus [18] was “Non-toxic” in each case. The Activity entry with Mus musculus [19], in the data set with Mus musculus [20] and in the data set on Mus musculus [21] was “Non-toxic” throughout. For the same molecule, the outcome in the data set with Mus musculus [7] was Active. The result in the data set on Mus musculus [8] was inactive. Moreover, on Dipeptidyl peptidase 4 [3], the Stability entry is recorded as “Stable”.
